# Measured values gathered from unrelated publications.
# Lines come from different studies, so protocols differ.
# CASP1: Caspase-1 (CASP1, Homo sapiens, UniProt P29466)
# PPARA: Peroxisome proliferator-activated receptor alpha (PPARA, Homo sapiens, UniProt Q07869)
# ADRA1B: Alpha-1B adrenergic receptor (ADRA1B, Homo sapiens, UniProt P35368)
SMILES,target,assay,conditions,Ki [µM]
O=c1c(O)c(-c2cc(O)c(O)c(O)c2)oc2cc(O)cc(O)c12,CASP1,"enzyme activity, inhibitor, fluorescence",,14.3
CC1(COc2ccc(CC3SC(=O)NC3=O)cc2)CCCCC1 (stereo not shown),PPARA,"ligand displacement, TR-FRET",,141
O=C1c2ccccc2CCCN1CCCCN1CCN(c2ccccn2)CC1,ADRA1B,"ligand displacement, radioligand",,2.54
CC(=O)N[C@@H](CCCNC(=N)N)C(=O)NCCOCCOCC(=O)N[C@H](CC(=O)O)C(=O)N1CCC[C@H]1B(O)O,"Prolyl endopeptidase (PREP, Homo sapiens, UniProt P48147)","enzyme activity, inhibitor, fluorescence",,0.0239
CS(=O)(=O)Nc1ccc[nH]c1=S,"Insulin-degrading enzyme (IDE, Homo sapiens, UniProt P14735)","cell-free assay, inhibitor",,> 200
CC(=O)N[C@@H](CC(C)C)C(=O)N[C@@H](CC(C)C)C(=O)N[C@@H](CCCN=C(N)N)C(=O)N[C@H](C(=O)N[C@@H](CCCCN)C(=O)N[C@@H](CCCN=C(N)N)C(N)=O)C(C)C,"Neuroendocrine convertase 2 (Homo sapiens, UniProt P16519)","enzyme activity, inhibitor",,1.6
NCCCCC(c1ccccc1)(c1ccccc1)c1ccccc1,"Kinesin-like protein KIF11 (KIF11, Homo sapiens, UniProt P52732)","ATPase activity, inhibitor",,1.67
O=c1c(O)c(-c2ccc(O)c(O)c2)oc2cc(O)cc(O)c12,CASP1,"enzyme activity, inhibitor, fluorescence",,> 300
COc1ccc2c(c1)C(=O)N(CCN1CCN(c3ccccc3OC)CC1)C2,ADRA1B,"ligand displacement, radioligand",,0.0387
Cc1cccc(C(=O)NCN2CCN(c3ccccc3C#N)CC2)c1,"D(2) dopamine receptor (Drd2, Rattus norvegicus, UniProt P61169)","ligand displacement, radioligand",cell membranes,1.38
O=C(O)c1c(Sc2ccccc2)c2cc(Cl)ccc2n1Cc1ccc(Cl)cc1,PPARA,"ligand displacement, TR-FRET",,19.7
CCCC[C@H](NC(=O)[C@H](C)c1c(C)[nH]c2ccc(O)cc12)c1ncc(-c2cc3ccccc3nc2OC)[nH]1,"Histone deacetylase 3 (HDAC3, Homo sapiens, UniProt O15379)","enzyme activity, inhibitor",,0.06
CSC[C@H]1CN(Cc2c[nH]c3c(N)ncnc23)C[C@@H]1O,"5'-methylthioadenosine/S-adenosylhomocysteine nucleosidase (Staphylococcus aureus, UniProt Q5HFG2)","enzyme activity, inhibitor",,0.0078
